Source: ChEMBL document CHEMBL4673245, “Discovery of AZD9833, a Potent and Orally Bioavailable Selective Estrogen Receptor Degrader and Antagonist” (J Med Chem, 2020)

Key:
[1] = target: T1, Estrogen receptor (Homo sapiens) (UniProt P03372); assay: Induction of ERalpha degradation in human CAMA1 cells assessed as decrease in ER-alpha level at 0.1 uM by Western blot analysis relative to fulvestrant; assay type: cell-based; design: scale not given: the % may be the effect or the level left; settings: CAMA-1
T1 sequence (whole entry): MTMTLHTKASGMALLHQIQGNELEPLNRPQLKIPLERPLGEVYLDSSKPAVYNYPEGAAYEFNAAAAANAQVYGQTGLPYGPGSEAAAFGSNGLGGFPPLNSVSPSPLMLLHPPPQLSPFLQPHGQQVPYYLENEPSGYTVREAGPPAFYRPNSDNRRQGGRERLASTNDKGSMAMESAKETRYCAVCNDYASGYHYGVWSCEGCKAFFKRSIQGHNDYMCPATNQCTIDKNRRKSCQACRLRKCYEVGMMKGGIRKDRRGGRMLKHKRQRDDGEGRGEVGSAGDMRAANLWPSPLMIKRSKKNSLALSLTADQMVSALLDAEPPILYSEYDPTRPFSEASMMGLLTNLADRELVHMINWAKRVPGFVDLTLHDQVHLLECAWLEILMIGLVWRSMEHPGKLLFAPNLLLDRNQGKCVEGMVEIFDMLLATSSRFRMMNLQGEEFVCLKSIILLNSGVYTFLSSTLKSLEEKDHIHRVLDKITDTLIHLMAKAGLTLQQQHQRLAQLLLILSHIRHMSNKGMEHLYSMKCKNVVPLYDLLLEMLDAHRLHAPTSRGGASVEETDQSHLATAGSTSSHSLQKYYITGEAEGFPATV
Outline: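 Western blot for ERα in MCF-7 and CAMA-1 cells after treatment at 0.1 µM. ER level is expressed as % degradation relative to fulvestrant, from a single experiment (n = 1).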

[2] = target: T1, Estrogen receptor (Homo sapiens); assay: Induction of ERalpha degradation in human MCF7 cells assessed as decrease in ER-alpha level at 0.1 uM by Western blot analysis relative to fulvestrant; assay type: cell-based; design: scale not given: the % may be the effect or the level left
[3] = Intrinsic clearance in rat hepatocytes assessed per million cells; assay type: ADME, cell-based, Hepatocyte; settings: read-out: CLH
Outline: (§1)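 Hepatocyte intrinsic clearance measured from DMSO stock in isolated hepatocytes diluted to 1x10⁶ cells/mL; rate expressed as µl/min/10⁶ cells.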

[4] = Fraction unbound in human plasma by equilibrium dialysis method; assay type: ADME, cell-free
Outline: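 Fraction unbound measured from DMSO stock by equilibrium dialysis in 10% human plasma.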

[5] = target: T1, Estrogen receptor (Homo sapiens); assay: Induction of ERalpha degradation in human MCF7 cells assessed as maximum degradation incubated for 18 to 24 hrs by Alexa fluor 488/Hoechst staining based immunofluorescence imaging analysis relative to fulvestrant; assay type: cell-based; settings: time lower […], time upper […]
Estrogen receptor [6] = target: T2, Estrogen receptor (Homo sapiens, UniProt P03372); assay: Induction of ERalpha degradation in human MCF7 cells assessed as decrease in ER-alpha level incubated for 18 to 24 hrs by Alexa fluor 488/Hoechst staining based immunofluorescence imaging analysis; assay type: cell-based
T2 sequence (P03372 whole entry): T1 sequence (whole entry)
Outline: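 ER degradation in MCF-7 cells via cellular degradation assay; n ≥ 2, degradation also expressed as %Dmax relative to fulvestrant.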

Estrogen receptor [7] = target: T2, Estrogen receptor; assay: Displacement of fluormone ES2 green reagent from human GST-tagged ERalpha LBD (282 to 595 residues) expressed in baculovirus infected insect cells incubated for 1 hrs by TR-FRET Lanthascreen assay
[8] = Intrinsic clearance in human hepatocytes assessed per million cells; assay type: ADME, cell-based, Hepatocyte; settings: read-out: CLH; outline: as §1
[9] = Lipophilicity, log D of the compound in buffer and octanol at pH 7.4 by shake flask method; assay type: physicochemical
Outline: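 logD at pH 7.4 by shake flask, buffer/octanol volume ratio 100:1.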

SMILES | Activity [1] | Activity [2] | hepatocyte CLint [3] | fraction unbound [4] | Emax [5] | IC50 (Estrogen receptor [6]) | IC50 (Estrogen receptor [7]) | hepatocyte CLint [8] | logD [9]
COc1cc(NC2CN(CCCF)C2)ccc1[C@@H]1c2ccc3[nH]ncc3c2C[C@@H](C)N1CC(F)(F)F | 110% | 95% | 12 µL/min/1e6 cells | 0.06 | 98% | 0.0631 nM | 5.01 nM |  | 
COc1cc(OCCN2CC(CF)C2)ccc1[C@@H]1c2ccc3[nH]ncc3c2C[C@@H](C)N1CC(C)(C)F | 74% | 69% | 28 µL/min/1e6 cells | 0.065 | 95% |  | 3.16 nM | 12 µL/min/1e6 cells | 3.6
C[C@@H]1Cc2c(ccc3[nH]ncc23)[C@@H](c2ccc(NC3CN(CCCF)C3)cn2)N1CC(C)(F)F |  |  | 49 µL/min/1e6 cells | 0.24 |  |  |  |  | 
C[C@@H]1Cc2c(ccc3[nH]ncc23)[C@@H](c2ccc(NC3(C)CN(CCCF)C3)cn2)N1CC(F)(F)F |  |  | 35 µL/min/1e6 cells |  | 82% | 3.16 nM | 7.94 nM |  | 3.2
COc1cc(OCCNCCCF)ccc1[C@@H]1c2ccc3[nH]ncc3c2C[C@@H](C)N1CC1(F)CC1 |  |  | 9 µL/min/1e6 cells | 0.18 | 82% |  |  |  | 2.4
C[C@@H]1Cc2c(ccc3[nH]ncc23)[C@@H](c2ccc(OCCN3CC(CF)C3)cn2)N1CC1(F)CC1 | 87% | 75% | 38 µL/min/1e6 cells | 0.34 | 98% | 0.398 nM | 1.26 nM | 8 µL/min/1e6 cells | 
COc1cc(NC2CN(CCCF)C2)ccc1[C@@H]1c2ccc3[nH]ncc3c2C[C@@H](C)N1CC(C)(C)F | 89% | 86% | 8 µL/min/1e6 cells | 0.14 | 96% | 0.2 nM | 6.31 nM |  | 
C[C@@H]1Cc2c(ccc3[nH]ncc23)[C@@H](c2ccc(N(C)[C@H]3CCN(CCCF)C3)cn2)N1CC(F)(F)F |  |  | 34 µL/min/1e6 cells | 0.057 | 87% | 0.794 nM | 39.8 nM |  | 3.5
COc1cc(OCCN2CC(CF)C2)ccc1[C@@H]1c2ccc3[nH]ncc3c2C[C@@H](C)N1CC(C)C | 74% | 94% | 9 µL/min/1e6 cells | 0.52 | 98% |  | 7.94 nM | 3 µL/min/1e6 cells | 
C[C@@H]1Cc2c(ccc3[nH]ncc23)[C@@H](c2ccc(NCCNCCCF)cn2)N1CC(F)(F)F |  |  | 22 µL/min/1e6 cells | 0.16 | 94% | 0.631 nM | 5.01 nM |  | 2.7
COc1cc(OC2CN(CCCF)C2)ccc1[C@@H]1c2ccc3[nH]ncc3c2C[C@@H](C)N1CC1(F)CC1 | 90% | 90% | 16 µL/min/1e6 cells | 0.11 | 97% |  | 7.94 nM |  | 
C[C@@H]1Cc2c(ccc3[nH]ncc23)[C@@H](c2ccc(NC3CN(CCCF)C3)cn2)N1CC(F)(F)CO | 105% | 104% | 16 µL/min/1e6 cells | 0.64 | 99% | 0.501 nM | 6.31 nM |  | 
C[C@@H]1Cc2c(ccc3[nH]ncc23)[C@@H](c2ccc(NCCNCCCF)cn2)N1CC1(F)CC1 |  |  | 22 µL/min/1e6 cells |  | 93% | 1 nM | 10 nM |  | 2
CC(C)CN1[C@H](c2ccc(OCCN3CC(CF)C3)cc2)c2ccc3[nH]ncc3c2C[C@H]1C |  |  | 66 µL/min/1e6 cells | 0.11 | 99% | 0.158 nM | 2 nM | 8 µL/min/1e6 cells | 3.4
CC1(C)Cc2c(ccc3[nH]ncc23)[C@@H](c2ccc(NC3CN(CCCF)C3)cn2)N1CC(F)F |  |  | 270 µL/min/1e6 cells | 0.22 | 98% | 0.794 nM | 3.16 nM |  | 
CC1(C)Cc2c(ccc3[nH]ncc23)[C@@H](c2ccc(NC3CN(CCCF)C3)cn2)N1CC(F)(F)F |  |  | 296 µL/min/1e6 cells | 0.14 | 95% |  |  |  | 
COc1cc(OCCN2CC(CF)C2)ccc1[C@@H]1c2ccc3[nH]ncc3c2C[C@@H](C)N1CC1(F)COC1 | 75% | 79% | 42 µL/min/1e6 cells | 0.25 | 95% | 0.251 nM | 3.98 nM |  | 2.7
CC(C)CN1[C@H](c2ccc(OCCN3CC(CF)C3)cn2)c2ccc3[nH]ncc3c2C[C@H]1C |  |  | 41 µL/min/1e6 cells | 0.19 | 99% | 0.398 nM | 10 nM | 8 µL/min/1e6 cells | 3.2
C[C@@H]1Cc2c(ccc3[nH]ncc23)[C@@H](c2ccc(OCCN3CC(CF)C3)cn2)N1CC(F)F | 88% | 97% | 36 µL/min/1e6 cells | 0.49 | 98% | 0.501 nM | 2.51 nM | 5 µL/min/1e6 cells | 
C[C@@H]1Cc2c(ccc3[nH]ncc23)[C@@H](c2ccc(O[C@H]3CCN(CCCF)C3)cn2)N1CC(F)(F)F |  |  | 44 µL/min/1e6 cells | 0.15 | 98% | 0.398 nM | 2 nM |  | 3.2
C[C@@H]1Cc2c(ccc3[nH]ncc23)[C@@H](c2ccc(NC3CN(CCCF)C3)cn2)N1CC1(F)CC1 | 102% | 90% | 24 µL/min/1e6 cells | 0.26 | 96% | 0.631 nM | 6.31 nM |  | 
C[C@@H]1Cc2c(ccc3[nH]ncc23)[C@@H](c2c(F)cc(OCCN3CC(CF)C3)cc2F)N1CC(C)(C)F | 66% | 84% | 88 µL/min/1e6 cells | 0.008 |  | 0.126 nM | 1 nM | 8 µL/min/1e6 cells | 4.4
COc1cc(NC2CN(CCCF)C2)ccc1[C@@H]1c2ccc3[nH]ncc3c2C[C@@H](C)N1CC(C)(F)F | 101% | 80% | 15 µL/min/1e6 cells | 0.043 | 98% | 0.0398 nM | 2.51 nM |  | 
C[C@@H]1Cc2c(ccc3[nH]ncc23)[C@@H](c2ccc(NC3CN(CCCF)C3)cn2)N1CC(C)(C)F |  |  | 26 µL/min/1e6 cells | 0.1 | 96% |  |  |  | 
C[C@@H]1Cc2c(ccc3[nH]ncc23)[C@@H](c2ccc(N(C)C3CN(CCCF)C3)cn2)N1CC(F)(F)F | 82% | 85% | 20 µL/min/1e6 cells | 0.15 | 98% | 0.2 nM | 2 nM |  | 
COc1cc(NC2CN(CCCF)C2)ccc1[C@@H]1c2ccc3[nH]ncc3c2C[C@@H](C)N1CC(F)(F)CO |  |  | 20 µL/min/1e6 cells | 0.23 | 98% | 0.2 nM | 5.01 nM |  | 
COc1cc(OCCN2CC(CF)C2)ccc1[C@@H]1c2ccc3[nH]ncc3c2C[C@@H](C)N1CC1(F)CC1 | 88% | 79% | 20 µL/min/1e6 cells | 0.21 | 96% | 0.126 nM |  | 7 µL/min/1e6 cells | 
COc1cc(NC2CN(CCCF)C2)ccc1[C@@H]1c2ccc3[nH]ncc3c2C[C@@H](C)N1CC(F)F | 100% | 99% | 14 µL/min/1e6 cells | 0.12 | 99% | 0.1 nM | 2 nM |  | 3.2
CC(C)CN1[C@H](c2c(F)cc(OCCN3CC(CF)C3)cc2F)c2ccc3[nH]ncc3c2C[C@H]1C |  |  | 74 µL/min/1e6 cells | 0.004 | 99% | 0.2 nM | 0.794 nM | 9 µL/min/1e6 cells | 4.6
C[C@@H]1Cc2c(ccc3[nH]ncc23)[C@@H](c2ccc(NC3CN(CCCF)C3)cn2)N1CC(F)F |  |  | 22 µL/min/1e6 cells | 0.4 | 99% | 0.316 nM | 3.98 nM |  | 2.4
